Data reported in ChEMBL document CHEMBL1122644, “Ring-substituted 1,2-dialkylated 1,2-bis(hydroxyphenyl)ethanes. 2. Synthesis and estrogen receptor binding affinity of 4,4'-, 5,5'-, and 6,6'-disubstituted metahexestrols” (J Med Chem, 1984).
Values belong to the compound of their own block, whether it stands above or below them.

Legend:
[1] = target: Estrogen receptor (Bos taurus) (UniProt Q9XSB5+P49884); assay: Relative binding affinity for calf uterine estrogen receptor is the ratio of molar concentrations of 17-beta-estradiol and compound required to decrease amount of bound [3H]-E2 by 50% X 100.; assay type: protein assay
In short: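 Calf uterine cytosol incubated with [3H]estradiol and competitor at 4 °C for 16 h. Free ligand removed with dextran-coated charcoal, then centrifuged and a supernatant aliquot counted. Six competitor concentrations chosen to span 50% competition on a semilog plot. Molar concentrations of unlabeled estradiol and test compound giving 50% reduction in binding were read from the plot.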

[2] = target: T1, Estrogen receptor (Mus musculus) (UniProt O08537+P19785); assay: Anti-estrogenic activity in mouse uterotrophic assay at 0 ug; assay type: functional; set-up: unit not given here
In short: (§1)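 Immature female NMRI mice, 20 days old (14.5 ± 1.2 g), randomized into groups of 10. Test compound in olive oil (0.1 mL) given subcutaneously daily for 3 days alongside estrone stimulation. Uteri removed 24 h after last injection, fixed in Bouin's solution, washed, dried and weighed. Readout is inhibition of estrone-stimulated uterine growth.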

[3] = target: T1, Estrogen receptor (Mus musculus); assay: (§2) Anti-estrogenic activity in mouse uterotrophic assay at 1 ug; assay type: functional; set-up: unit not given here; in short: as §1
[4] = target: T1, Estrogen receptor (Mus musculus); assay: Anti-estrogenic activity in mouse uterotrophic assay at 10 ug; assay type: functional; set-up: unit not given here; in short: as §1
[5] = target: T1, Estrogen receptor (Mus musculus); assay: Anti-estrogenic activity in mouse uterotrophic assay at 100 ug; assay type: functional; set-up: unit not given here; in short: as §1
[6] = target: T1, Estrogen receptor (Mus musculus); assay: Estrogenic activity in mouse uterotrophic assay at 0 ug; assay type: functional; set-up: unit not given here
In short: (§3)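 Uterotrophic test in 20-day-old immature female NMRI mice (14.5 ± 1.2 g), 10 per group. Daily s.c. injections of compound in 0.1 mL olive oil for 3 days. Uteri excised 24 h after final dose, Bouin-fixed, washed, dried and weighed to measure stimulation of uterine growth.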

[7] = target: T1, Estrogen receptor (Mus musculus); assay: Estrogenic activity in mouse uterotrophic assay at 1 ug; assay type: functional; in short: as §3
[8] = target: T1, Estrogen receptor (Mus musculus); assay: Estrogenic activity in mouse uterotrophic assay at 10 ug; assay type: functional; set-up: unit not given here; in short: as §3
[9] = target: T1, Estrogen receptor (Mus musculus); assay: Estrogenic activity in mouse uterotrophic assay at 100 ug; assay type: functional; set-up: unit not given here; in short: as §3
[10] = target: T1, Estrogen receptor (Mus musculus); assay: Estrogenic activity in mouse uterotrophic assay at 1000 ug; assay type: functional; set-up: unit not given here; in short: as §3
[11] = target: T1, Estrogen receptor (Mus musculus); assay: Estrogenic activity in mouse uterotrophic assay at 0.1 ug; assay type: functional; in short: as §3
[12] = target: T1, Estrogen receptor (Mus musculus); assay: Estrogenic activity in mouse uterotrophic assay at 0.5 ug; assay type: functional; in short: as §3
[13] = target: T1, Estrogen receptor (Mus musculus); assay: Estrogenic activity in mouse uterotrophic assay at 5 ug; assay type: functional; in short: as §3
[14] = target: T1, Estrogen receptor (Mus musculus); assay: Estrogenic activity in mouse uterotrophic assay at 50 ug; assay type: functional; in short: as §3
[15] = target: T1, Estrogen receptor (Mus musculus); assay: Anti-estrogenic activity as inhibition of estrone-stimulated uterine growth in mice at 100 mg/kg; assay type: functional, organism-based; set-up: dose 100 mg/kg; in short: as §1
[16] = target: T1, Estrogen receptor (Mus musculus); assay: Anti-estrogenic activity as inhibition of estrone-stimulated uterine growth in mice at 10 mg/kg; assay type: functional, organism-based; set-up: dose 10 mg/kg; in short: as §1
[17] = target: T1, Estrogen receptor (Mus musculus); assay: Anti-estrogenic activity as inhibition of estrone-stimulated uterine growth in mice at 1 mg/kg; assay type: functional, organism-based; set-up: dose 1 mg/kg; in short: as §1
[18] = target: T1, Estrogen receptor (Mus musculus); assay: Anti-estrogenic activity in mouse uterotrophic assay at 25 ug; assay type: functional; in short: as §1
[19] = target: T1, Estrogen receptor (Mus musculus); assay: Anti-estrogenic activity in mouse uterotrophic assay at 250 ug; assay type: functional; in short: as §1
[20] = target: T1, Estrogen receptor (Mus musculus); assay: Anti-estrogenic activity in mouse uterotrophic assay at 5 ug; assay type: functional; in short: as §1
[21] = target: T1, Estrogen receptor (Mus musculus); assay: Anti-estrogenic activity in mouse uterotrophic assay at 50 ug; assay type: functional; in short: as §1
[22] = target: T1, Estrogen receptor (Mus musculus); assay: Estrogenic activity in mouse uterotrophic assay at 8 ug; assay type: functional; in short: as §3
[23] = target: T1, Estrogen receptor (Mus musculus); assay: Estrogenic activity in mouse uterotrophic assay at 80 ug; assay type: functional; in short: as §3
[24] = target: T1, Estrogen receptor (Mus musculus); assay: Estrogenic activity in mouse uterotrophic assay at 800 ug; assay type: functional; in short: as §3
[25] = target: T1, Estrogen receptor (Mus musculus); assay: Estrogenic activity in mouse uterotrophic assay at 16 ug; assay type: functional; in short: as §3
[26] = target: T1, Estrogen receptor (Mus musculus); assay: Estrogenic activity in mouse uterotrophic assay at 2 ug; assay type: functional; in short: as §3
[27] = target: T1, Estrogen receptor (Mus musculus); assay: Estrogenic activity in mouse uterotrophic assay at 240 ug; assay type: functional; in short: as §3
[28] = target: T1, Estrogen receptor (Mus musculus); assay: Anti-estrogenic activity as inhibition of estrone-stimulated uterine growth in mice at 50 mg/kg; assay type: functional, organism-based; set-up: dose 50 mg/kg; in short: as §1
[29] = target: T1, Estrogen receptor (Mus musculus); assay: Anti-estrogenic activity as inhibition of estrone-stimulated uterine growth in mice at 5 mg/kg; assay type: functional, organism-based; set-up: dose 5 mg/kg; in short: as §1
[30] = target: T1, Estrogen receptor (Mus musculus); assay: Anti-estrogenic activity as inhibition of estrone-stimulated uterine growth in mice at 25 mg/kg; assay type: functional, organism-based; set-up: dose 25 mg/kg; in short: as §1
[31] = target: T1, Estrogen receptor (Mus musculus); assay: Anti-estrogenic activity as inhibition of estrone-stimulated uterine growth in mice at 250 mg/kg; assay type: functional, organism-based; set-up: dose 250 mg/kg; in short: as §1
[32] = target: T1, Estrogen receptor (Mus musculus); assay: as §2; assay type: functional; in short: as §1

T1 sequence (O08537 whole entry, looked up): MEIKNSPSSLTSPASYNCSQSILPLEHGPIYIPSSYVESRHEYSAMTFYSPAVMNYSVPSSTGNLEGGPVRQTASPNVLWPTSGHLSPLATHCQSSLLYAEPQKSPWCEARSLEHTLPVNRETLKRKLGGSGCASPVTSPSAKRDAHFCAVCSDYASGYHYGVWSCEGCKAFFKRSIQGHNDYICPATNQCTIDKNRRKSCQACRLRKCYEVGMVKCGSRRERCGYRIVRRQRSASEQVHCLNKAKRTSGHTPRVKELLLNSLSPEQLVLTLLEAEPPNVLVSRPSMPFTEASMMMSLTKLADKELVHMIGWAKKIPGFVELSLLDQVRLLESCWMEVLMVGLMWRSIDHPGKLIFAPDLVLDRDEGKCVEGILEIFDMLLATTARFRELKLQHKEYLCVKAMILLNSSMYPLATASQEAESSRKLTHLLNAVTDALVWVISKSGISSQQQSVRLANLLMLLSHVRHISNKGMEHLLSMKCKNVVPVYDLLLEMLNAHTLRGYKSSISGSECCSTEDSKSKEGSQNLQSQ
T1 sequence (P19785 whole entry, looked up): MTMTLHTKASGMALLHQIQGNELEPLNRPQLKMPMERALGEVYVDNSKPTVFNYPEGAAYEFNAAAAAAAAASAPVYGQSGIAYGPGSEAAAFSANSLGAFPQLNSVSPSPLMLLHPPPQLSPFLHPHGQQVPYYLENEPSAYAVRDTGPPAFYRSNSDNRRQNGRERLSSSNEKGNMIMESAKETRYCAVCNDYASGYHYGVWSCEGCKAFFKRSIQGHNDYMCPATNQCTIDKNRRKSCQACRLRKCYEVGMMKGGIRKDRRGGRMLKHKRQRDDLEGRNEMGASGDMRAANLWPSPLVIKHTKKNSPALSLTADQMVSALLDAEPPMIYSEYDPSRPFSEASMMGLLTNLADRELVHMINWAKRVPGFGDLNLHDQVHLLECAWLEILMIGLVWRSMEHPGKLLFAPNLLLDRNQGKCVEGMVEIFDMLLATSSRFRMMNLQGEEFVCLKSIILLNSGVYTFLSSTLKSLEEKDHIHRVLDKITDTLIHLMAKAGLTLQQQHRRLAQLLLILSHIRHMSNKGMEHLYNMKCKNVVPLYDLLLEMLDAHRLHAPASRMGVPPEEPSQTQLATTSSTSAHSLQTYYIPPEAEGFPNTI

SMILES: CCOCc1cc(C(CC)C(CC)c2ccc(O)c(COCC)c2)ccc1O (configuration not stated)
RBA [1]: 0.18

SMILES: CCC(c1ccc(F)c(O)c1)C(CC)c1ccc(F)c(O)c1 (configuration not stated)
RBA [1]: 1.1 | Activity [2]: 13.5 | Activity [3]: 34.2 | Activity [5]: 22.4 | Activity [18]: 28.6 | Activity [19]: 24.4 | Activity [20]: 30.2 | Activity [21]: 24.7 | Activity [22]: 18.5 | Activity [23]: 31.8 | Activity [24]: 32.6 | Activity [6]: 8.7 | Activity [25]: 25.4 | Activity [26]: 8.9 | Activity [27]: 32.8 | inhibition [28]: 50% | inhibition [29]: 25% | inhibition [30]: 32% | inhibition [15]: 60% | inhibition [17]: 7% | inhibition [31]: 51%

SMILES: CCC(c1ccc(I)c(O)c1)C(CC)c1ccc(I)c(O)c1 (configuration not stated)
RBA [1]: < 0.01

SMILES: CCC(c1cc(O)cc(Cl)c1)C(CC)c1cc(O)cc(Cl)c1 (configuration not stated)
RBA [1]: 0.03

SMILES: CCc1cc(C(CC)C(CC)c2ccc(O)c(CC)c2)ccc1O (configuration not stated)
RBA [1]: 1.2

SMILES: CCC(c1ccc(O)c(I)c1)C(CC)c1ccc(O)c(I)c1 (configuration not stated)
RBA [1]: 0.17

SMILES: CCC(c1ccc(O)c(C)c1)C(CC)c1ccc(O)c(C)c1 (configuration not stated)
RBA [1]: 8.1

SMILES: CCC(c1ccc(N(C)C)c(O)c1)C(CC)c1ccc(N(C)C)c(O)c1 (configuration not stated)
RBA [1]: < 0.01

SMILES: CCC(c1ccc(O)c(N(C)C)c1)C(CC)c1ccc(O)c(N(C)C)c1 (configuration not stated)
RBA [1]: < 0.01

SMILES: CCC(c1ccc(N)c(O)c1)C(CC)c1ccc(N)c(O)c1 (configuration not stated)
RBA [1]: 0.52 | Activity [2]: 14.8 | Activity [3]: 33 | Activity [4]: 41.7 | Activity [5]: 42.3 | Activity [6]: 13.9 | Activity [8]: 19.9 | Activity [9]: 19.5 | Activity [10]: 36.6 | inhibition [17]: 29%

SMILES: CCC(c1ccc(O)c([N+](=O)[O-])c1)C(CC)c1ccc(O)c([N+](=O)[O-])c1 (configuration not stated)
RBA [1]: 0.14

Other lines, results leading:

RBA [1]: 32
SMILES: CCC(c1ccc(O)cc1O)C(CC)c1ccc(O)cc1O (configuration not stated)

RBA [1]: 4.2 | Activity [2]: 13.7 | Activity [3]: 40.6 | Activity [4]: 41 | Activity [5]: 41.5 | Activity [6]: 13.7 | Activity [7]: 25.1 | Activity [8]: 47.8 | Activity [9]: 41.6 | Activity [10]: 38.5 | Activity [11]: 16.7
SMILES: CCC(c1cc(O)ccc1Cl)C(CC)c1cc(O)ccc1Cl (configuration not stated)

RBA [1]: 15 | Activity [2]: 13.7 | Activity [3]: 27.2 | Activity [4]: 25.4 | Activity [5]: 31 | Activity [6]: 13.7 | Activity [12]: 13.3 | Activity [8]: 37.5 | Activity [9]: 52.1 | Activity [10]: 50.5 | Activity [13]: 19.8 | Activity [14]: 41.9 | inhibition [15]: 22% | inhibition [16]: 47% | inhibition [17]: 39%
SMILES: CCC(c1cc(O)ccc1C)C(CC)c1cc(O)ccc1C (configuration not stated)

RBA [1]: < 0.01
SMILES: CCC(c1cc(O)ccc1O)C(CC)c1cc(O)ccc1O (configuration not stated)

RBA [1]: 1.6
SMILES: CCC(c1ccc(O)c(Cl)c1)C(CC)c1ccc(O)c(Cl)c1 (configuration not stated)

RBA [1]: 7 | Activity [2]: 13.7 | Activity [4]: 38.9 | Activity [5]: 41.2 | Activity [32]: 37.8 | Activity [6]: 13.1 | Activity [7]: 15.5 | Activity [8]: 23.2 | Activity [9]: 39 | Activity [10]: 34.6
SMILES: CCC(c1cc(O)ccc1F)C(CC)c1cc(O)ccc1F (configuration not stated)

RBA [1]: 5.6
SMILES: CCC(c1ccc(O)c(N)c1)C(CC)c1ccc(O)c(N)c1 (configuration not stated)

RBA [1]: 0.25
SMILES: CCC(c1ccc(O)c(Br)c1)C(CC)c1ccc(O)c(Br)c1 (configuration not stated)

RBA [1]: 0.71
SMILES: CCC(c1ccc(O)c(CO)c1)C(CC)c1ccc(O)c(CO)c1 (configuration not stated)
